We go through 29 compounds from ChEMBL document CHEMBL1135622, “Use of the Kohonen neural network for rapid screening of ex vivo anti-HIV activity of styrylquinolines” (J Med Chem, 2002).

Experiment [1] deals with Human immunodeficiency virus 1. Put plainly: Reduction of viral load in the cell supernatant. It is filed as functional, organism-based.
Experiment [2] concerns Human immunodeficiency virus 1. Put plainly: Cytotoxicity (C) and percentage of dead cells at 100 uM concentration. It is filed as functional. Summed up:
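CEM lymphocytes (RPMI-1640, 10% FCS) plated in triplicate and infected with cell-free HIV-1 NL4-3; virus removed after 2 h, drug at 100 µM added in DMSO in fresh medium for 72 h. Viability by MTT (7.5 mg/mL stock), 4 h at […], formazan dissolved in SDS/HCl, absorbance at 570 nm; value given as percentage of dead cells.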

Experiment [3] deals with Human immunodeficiency virus 1. Description: Ex vivo activity against residual viruses (% of nontreated infected cells) in cell supernatant at 100 uM concentration. The experiment is classed as functional.
The subject of experiment [4] is Human immunodeficiency virus 1. Put plainly: Inhibitory concentration against HIV-1 required for 50% reduction of viral load in the cell supernatant; Not reached. The experiment is classed as functional, organism-based.

Turning to `O=C(O)c1ccc2ccc(/C=C/c3ccc(O)cc3)nc2c1O`, in experiment [1], half-maximal inhibition (IC50) was put at 95 µM. The compound further gave a Cytotoxicity in experiment [2] of 50%. Moreover, the RV in experiment [3] came to 26%.
With `O=C(O)c1ccc2ccc(/C=C/c3cc(O)c(O)c(O)c3)nc2c1O`, in experiment [2], the Cytotoxicity was found to be 90%. The RV in experiment [3] is reported as 0%.
Regarding `O=C(O)c1ccc2ccc(/C=C/c3cc(O)cc(/C=C/c4ccc5ccc(C(=O)O)c(O)c5n4)c3)nc2c1O`, the NR result in experiment [4] is on record as “Not reached”. Moreover, the Cytotoxicity in experiment [2] is on record as 0%. In experiment [3], this compound displayed an RV of 100%.
Consider `O=C(O)c1ccc2ccc(/C=C/c3cccnc3)nc2c1O`, for which the NR result in experiment [4] is listed as “Not reached”. The compound also gave a Cytotoxicity in experiment [2] of 74%. Moreover, in experiment [3], the RV worked out at 74%.
With `Nc1ccc(/C=C/c2ccc3ccc(C(=O)O)c(O)c3n2)cc1`, in experiment [1], the IC50 (usually the midpoint of a concentration-inhibition curve) turned out to be 50 µM. Moreover, the Cytotoxicity in experiment [2] is listed as 40%. The compound also came in with an RV in experiment [3] of 8%.
As to `O=C(O)c1ccc2ccc(/C=C/c3ccco3)nc2c1O`, the NR entry in experiment [4] is recorded as “Not reached”. Further, the Cytotoxicity in experiment [2] is on record as 0%. Moreover, the RV in experiment [3] is 70%.
Take `O=C(O)c1cccc2ccc(/C=C/c3ccc(O)c(O)c3)nc12`: inhibition in experiment [1] was half-maximal at 12 µM (IC50). In addition, the Cytotoxicity in experiment [2] is recorded as 0%. In experiment [3], the RV is reported as 0%.
In experiment [1], `O=C(O)c1ccc2nc(/C=C/c3ccc(O)c(O)c3)ccc2c1` came in with an IC50 of 20 µM. In experiment [2], the Cytotoxicity came to 0%. In addition, the RV in experiment [3] was determined as 4%.
As for `O=C(O)c1ccc2ccc(/C=C/c3ccc([N+](=O)[O-])cc3)nc2c1O`, in experiment [2], the Cytotoxicity stood at 74%. Besides, the RV in experiment [3] turned out to be 6%.
On to `O=C(O)c1ccc2ccc(/C=C/c3ccc(CO)cc3)nc2c1O`, for which, in experiment [1], half-maximal inhibition (IC50) was put at 110 µM. The compound further returned a Cytotoxicity in experiment [2] of 17%. Further, the RV in experiment [3] is given as 55%.
On the same counts, the results for `O=C(O)c1ccc2ccc(/C=C/c3ccc(O)c(O)c3)nc2c1O` are 1.3 µM, 70% and 0%.
Taken in the same sequence, the figures for `COc1ccc(/C=C/c2ccc3ccc(C(=O)O)c(O)c3n2)cc1O` were 54 µM, 57% and 0%.
Regarding `O=C(O)c1ccc2ccc(/C=C/c3ccc(O)cc3O)nc2c1O`, the IC50 in experiment [1] was 80 µM. The Cytotoxicity in experiment [2] stood at 26%. In experiment [3], this compound registered an RV of 42%.
On to `O=C(O)c1cc(C(=O)O)c2ccc(/C=C/c3ccc(O)c(O)c3)nc2c1`, for which the IC50 in experiment [1] is 15 µM. For the same compound, the Cytotoxicity in experiment [2] was found to be 0%. The compound also gave an RV in experiment [3] of 5%.
Compound `O=C(O)c1ccc2ccc(/C=C/c3ccccc3)nc2c1O` displayed a Cytotoxicity in experiment [2] of 100%. This compound gave an RV in experiment [3] of 0%.
In turn, `COc1cc(/C=C/c2ccc3ccc(C(=O)O)c(O)c3n2)ccc1O` had a half-inhibitory concentration (IC50) in experiment [1] of 3 µM. In experiment [2], this compound returned a Cytotoxicity of 48%. Further, the RV in experiment [3] is listed as 12%.
Taken in the same sequence, the figures for `COc1cc(/C=C/c2ccc3ccc(C(=O)O)c(O)c3n2)cc(OC)c1O` were 9 µM, 17% and 0%.
The compound `CC(=O)Nc1ccc(/C=C/c2ccc3ccc(C(=O)O)c(O)c3n2)cc1` had a Cytotoxicity in experiment [2] of 88%. In addition, in experiment [3], the RV is 0%.
The compound `O=C(O)c1cccc2nc(/C=C/c3ccc(O)c(O)c3)ccc12` yielded an IC50 in experiment [1] of 50 µM. This compound registered a Cytotoxicity in experiment [2] of 0%. The compound also gave an RV in experiment [3] of 5%.
Taken in the same sequence, the figures for `O=C(O)c1ccc2ccc(/C=C/c3cc(Br)c(O)c(Br)c3)nc2c1O` were 30 µM, 8% and 13%.
`COc1cc(/C=C/c2ccc3ccc(C(=O)O)cc3n2)ccc1O` gave an IC50 in experiment [1] of 20 µM. Besides, the Cytotoxicity in experiment [2] worked out at 30%. Besides, in experiment [3], the RV amounted to 17%.
On the same counts, the results for `O=C(O)c1cc(/C=C/c2ccc3ccc(C(=O)O)c(O)c3n2)ccc1O` are 80 µM, 0% and 24%.
On the same counts, the results for `O=C(O)c1ccc2ccc(/C=C/c3ccc4c(c3)OCO4)nc2c1O` are 10 µM, 40% and 4%.
As to `O=C(O)c1ccc2ccc(/C=C/c3cc(O)cc(O)c3)nc2c1O`, in experiment [4], the NR entry is given as “Not reached”. In experiment [2], this compound displayed a Cytotoxicity of 17%. The same compound had an RV in experiment [3] of 55%.
In turn, `O=C(O)c1ccc2ccc(/C=C/c3ccsc3)nc2c1O` had a Cytotoxicity in experiment [2] of 68%. In experiment [3], this compound came in with an RV of 0%.
In experiment [1], `O=C(O)c1ccc2ccc(/C=C/c3ccc(F)c(F)c3)nc2c1O` yielded an IC50 of 30 µM. Besides, in experiment [2], the Cytotoxicity worked out at 91%. Also, in experiment [3], the RV amounted to 2%.
On the same counts, the results for `O=C(O)c1ccc2ccc(/C=C/c3cc(O)c(O)c(I)c3)nc2c1O` are 6.8 µM, 42% and 3%.
Turning to `Oc1ccc(/C=C/c2ccc3cccc(O)c3n2)cc1O`, in experiment [2], the Cytotoxicity was found to be 78%. For the same compound, the RV in experiment [3] is listed as 1%.
Turning to `COc1cc(/C=C/c2ccc3ccc(C(=O)O)c(O)c3n2)cc(O)c1O`, in experiment [1], 12 µM corresponded to half-maximal inhibition (IC50). The compound also came in with a Cytotoxicity in experiment [2] of 14%. This compound had an RV in experiment [3] of 6%.
